≈ marks a conversion by molar mass, not a printed value. Calls of active or inactive are those of the source. The calls are words filed in the database; no cut-off is given here.
Experiments:
Plasmodium falciparum [1] = assay: Antiplasmodial activity against chloroquine-sensitive Plasmodium falciparum D6 after 72 hrs by LDH assay; type: functional, organism-based; details: Plasmodium falciparum, D6, 72 h; read-out: IC50
Plasmodium falciparum [2] = assay: Antiplasmodial activity against chloroquine-resistant Plasmodium falciparum W2 after 72 hrs by LDH assay; type: functional, organism-based; details: Plasmodium falciparum, W2, 72 h; read-out: IC50
Vero = assay: Cytotoxicity against african green monkey Vero cells after 48 hrs by neutral red assay; type: cell-based; details: chlorocebus sabaeus
Outline: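 Vero cells seeded at 25,000/well and grown 24 h, then exposed to serially diluted samples for 48 h. Viable cells measured by neutral red assay, with doxorubicin as positive control. IC50 taken from dose-response curves.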

[3] = system: Mycobacterium tuberculosis; assay: Antimycobacterial activity against Mycobacterium tuberculosis H37Rv; type: functional, organism-based
Candida albicans = assay: Antifungal activity against Candida albicans ATCC 90028; type: functional, organism-based
Outline: (§1)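 Broth microdilution per modified CLSI method; samples serially diluted in 20% DMSO/saline, tested in duplicate; inocula set by OD630 of suspensions in incubation broth; growth read at 630 nm before and after incubation; amphotericin B drug control.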

Cryptococcus neoformans = assay: Antifungal activity against Cryptococcus neoformans ATCC 90113; type: functional, organism-based; outline: as §1
[4] = system: Mycobacterium intracellulare; assay: Antimycobacterial activity against Mycobacterium intracellular ATCC 23068; type: functional, organism-based
Outline: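 Modified Franzblau method; samples serially diluted in 20% DMSO/saline, tested in duplicate; inoculum set by OD630; fluorescence read at 544ex/590em before and after incubation; ciprofloxacin drug control.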

[5] = (§2) Antineuroinflammatory activity in LPS-stimulated rat neonatal microglia assessed as inhibition of PMA-induced superoxide anion production preincubated 15 mins prior to PMA challenge measured after 70 mins; type: functional, cell-based
[6] = (§3) Antineuroinflammatory activity in LPS-stimulated rat neonatal microglia assessed as inhibition of PMA-induced TXB2 production preincubated 15 mins prior to PMA challenge measured after 70 mins; type: functional, cell-based
[7] = Antineuroinflammatory activity in LPS-stimulated rat neonatal microglia assessed as drug level causing 50% PMA-induced LDH release preincubated 15 mins prior to PMA challenge measured after 70 mins; type: functional
Outline: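 Neonatal rat microglia (2 × 10^5/well) primed with E. coli LPS 0.3 ng/mL for 17 h at 35.9 °C, washed with HBSS, given compound (0.01–10 μM) or DMSO 15 min, then PMA 1 μM; LDH read spectrophotometrically after 70 min; LDH50 relative to Triton X-100 (0.1%) release; duplicates.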

Microglia [8] = assay: as §2; type: functional, cell-based
Microglia [9] = assay: as §3; type: functional, cell-based
Plasmodium berghei [10] = assay: Antiplasmodial activity against Plasmodium berghei NK65 infected in Swiss Webster mice (Mus musculus) assessed as inhibition of parasitaemia at 200 mg/kg, perorally administered 1 day after infection measured after 5 days post infection; type: functional; set-up: Activity: scale not given: the % may be the effect or the level left; details: route oral
Outline: (§4)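 Male Swiss Webster mice (18-20 g, ≥5/group) inoculated i.p. with 2×10^7 P. berghei NK-65 parasitized RBC, given a single oral dose (100 μl, SSV or dilute HCl vehicle); parasitemia by Giemsa-stained tail blood smears days 5–28; activity as % decrease versus untreated controls on day 5.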

Plasmodium berghei [11] = assay: Antiplasmodial activity against Plasmodium berghei NK65 infected in Swiss Webster mice (Mus musculus) assessed as average parasitaemia at 200 mg/kg, perorally administered 1 day after infection measured after 5 days post infection; type: functional; details: route oral
Outline: (§5)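 Male Swiss Webster mice (18-20 g), at least 5 per group, were inoculated ip with 2×10^7 P. berghei NK-65-parasitized red cells from a donor mouse and given a single oral dose (100 μl). Stock was made in SSV or 0.1 M HCl and diluted in SSV or 0.01 M HCl. Parasitemia was read from Giemsa-stained tail blood smears from day 5 to day 28. Cure meant no parasitemia through day 28.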

Plasmodium berghei [12] = assay: Antiplasmodial activity against Plasmodium berghei NK65 infected in Swiss Webster mice (Mus musculus) assessed as average parasitaemia at 200 mg/kg, perorally administered 1 day after infection measured after 14 days post infection; type: functional; details: route oral; outline: as §5
Plasmodium berghei [13] = assay: Antiplasmodial activity against Plasmodium berghei NK65 infected in Swiss Webster mice (Mus musculus) assessed as average parasitaemia at 200 mg/kg, perorally administered 1 day after infection measured after 21 days post infection; type: functional; details: route oral; outline: as §5
Plasmodium berghei [14] = assay: Antiplasmodial activity against Plasmodium berghei NK65 infected in Swiss Webster mice (Mus musculus) assessed as average parasitaemia at 200 mg/kg, perorally administered 1 day after infection measured after 28 days post infection; type: functional; details: route oral; outline: as §4
Plasmodium berghei [15] = assay: Antiplasmodial activity against Plasmodium berghei NK65 infected in Swiss Webster mice (Mus musculus) assessed as parasitaemia cure at 200 mg/kg, perorally administered 1 day after infection measured after 28 days post infection; type: functional; details: route oral; outline: as §5
MDCK = assay: Apparent permeability across apical to basolateral side of MDCK cells expressing MDR; type: ADME, cell-based, Canis lupus familiaris; details: dog
Outline: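 MDR-MDCK cells (passage 12-40) seeded at 75,000 cells/cm2 and grown 8 days on Transwell inserts to a monolayer. Bidirectional transport over 2 h in HBSS pH 7.4 with test substance at 50 μM and caffeine (5 μM) as standard. Donor and receiver samples quantified by LC-MS. Cumulative amount transported plotted against time to derive apparent permeability.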

Plasmodium berghei [16] = assay: Antiplasmodial activity against Plasmodium berghei NK65 infected in Swiss Webster mice (Mus musculus) assessed as average parasitaemia at 200 mg/kg, perorally administered 1 day after infection measured after 10 days post infection; type: functional; details: route oral; outline: as §4
Plasmodium yoelii = assay: Antiplasmodial activity against Plasmodium yoelii infected in perorally dosed mice (Mus musculus); type: functional; details: po

Structure (SMILES) | IC50 (Plasmodium falciparum [1]) [µg/mL] | IC50 (Plasmodium falciparum [2]) [µg/mL] | MIC [3] [µg/mL] | IC50 (Candida albicans) [µg/mL] | IC50 (Cryptococcus neoformans) [µg/mL] | IC50 [4] [µg/mL] | IC50 [5] [nM] | IC50 [6] [nM] | Activity [7] [µM] | other results
CC(C)(C)Cn1c2ccccc2c2ccnc(C3=C[C@@]4(O)CC/C=C\CCCCN5CC[C@@H]3[C@]3(C[C@@H]6/C=C\CCCCN6[C@H]34)C5)c21 [9-N-NEOPENTYLMANZAMINE A] | 2.4 (≈ 3.88 µM) | 2.8 (≈ 4.52 µM) | 4 (≈ 6.46 µM) | 7 (≈ 11.3 µM) | 4 (≈ 6.46 µM) | 0.5 (≈ 0.808 µM) | 70 | 70 | >10 | IC50 (Vero): 0.7 µg/mL (≈ 1.13 µM)
CCCn1c2ccccc2c2ccnc(C3=C[C@@]4(O)CC/C=C\CCCCN5CC[C@@H]3[C@]3(C[C@@H]6/C=C\CCCCN6[C@H]34)C5)c21 [9-N-PROPYLMANZAMINE A] | 0.69 (≈ 1.17 µM) | 0.74 (≈ 1.25 µM) | 37 (≈ 62.6 µM) | > 20 | > 20 | 2 (≈ 3.38 µM) | 3000 | > 10000 | >10 | IC50 (Vero): 3.7 µg/mL (≈ 6.26 µM)
Oc1cccc2c1[nH]c1c(C3=C[C@@]4(O)CCCCCCCCN5CC[C@@H]3[C@]3(C[C@@H]6CCCCCCN6[C@H]34)C5)nccc12 [15,16,32,33-TETRAHYDRO-8-HYDROXYMANZAMINE A] | 0.09 (≈ 0.158 µM) | 0.62 (≈ 1.09 µM) | 24 (≈ 42.2 µM) | 6 (≈ 10.5 µM) | 1.5 (≈ 2.64 µM) | 0.1 (≈ 0.176 µM) | > 10000 | 1970 | >10 | Activity (Microglia [8]): inactive; Activity (Microglia [9]): inactive
CCN(CC)CCCC(C)Nc1ccnc2cc(Cl)ccc12 (stereo unspecified) [CHLOROQUINE] |  |  |  |  |  |  |  |  |  | Activity (Plasmodium berghei [10]): 100%; Activity (Plasmodium berghei [11]): 0%; Activity (Plasmodium berghei [12]): 0.2%; Activity (Plasmodium berghei [13]): 4%; Activity (Plasmodium berghei [14]): 8%; Activity (Plasmodium berghei [15]): 80%
Cl.O[C@]12C=C(c3nccc4c3[nH]c3ccccc34)[C@@H]3CCN(CCCC/C=C\CC1)C[C@@]31C[C@@H]3/C=C\CCCCN3[C@H]12 [MANZAMINE A HCL] |  |  |  |  |  |  |  |  |  | Papp (MDCK): 1.9 ×10⁻⁶ cm/s
C=C[C@H]1CN2CC[C@H]1C[C@H]2[C@H](O)c1ccnc2ccc(OC)cc12 [QUININE] |  |  |  |  |  |  |  |  |  | Activity (Plasmodium berghei [10]): 26%; Activity (Plasmodium berghei [11]): 7.3%; Activity (Plasmodium berghei [16]): 14%; Activity (Plasmodium berghei [12]): 32%; Activity (Plasmodium berghei [13]): 45%; Activity (Plasmodium berghei [15]): 0%
C[C@H]1[C@H](OC(=O)CCC(=O)[O-])O[C@@H]2O[C@@]3(C)CC[C@H]4[C@H](C)CC[C@@H]1[C@@]24OO3.[Na+] [SODIUM ARESUNATE] |  |  |  |  |  |  |  |  |  | ED50 (Plasmodium yoelii): 4.1 mg/kg; ED90 (Plasmodium yoelii): 17 mg/kg
O[C@]12C=C(c3nccc4c3[nH]c3ccccc34)[C@@H]3CCN(CCCCCCCC1)C[C@@]31C[C@@H]3CCCCCCN3[C@H]12 [TETRAHYDROMANZAMINE A] |  | 1.5 (≈ 2.71 µM) | 50 (≈ 90.4 µM) | 7.5 (≈ 13.6 µM) | 0.9 (≈ 1.63 µM) | 0.45 (≈ 0.814 µM) | > 10000 | > 10000 | >10 | Activity (Microglia [8]): inactive; Activity (Microglia [9]): inactive

— ChEMBL document CHEMBL1157729, “Structure-activity relationship and mechanism of action studies of manzamine analogues for the control of neuroinflammation and cerebral infections” (J Med Chem, 2010)
